Assay results from different studies.
Each line is one published result; the experiments were not run side by side.
Target: Serine/threonine-protein kinase 36 (STK36, Homo sapiens, UniProt Q9NRP7)
Residues used in one study (Q9NRP7 1-1315): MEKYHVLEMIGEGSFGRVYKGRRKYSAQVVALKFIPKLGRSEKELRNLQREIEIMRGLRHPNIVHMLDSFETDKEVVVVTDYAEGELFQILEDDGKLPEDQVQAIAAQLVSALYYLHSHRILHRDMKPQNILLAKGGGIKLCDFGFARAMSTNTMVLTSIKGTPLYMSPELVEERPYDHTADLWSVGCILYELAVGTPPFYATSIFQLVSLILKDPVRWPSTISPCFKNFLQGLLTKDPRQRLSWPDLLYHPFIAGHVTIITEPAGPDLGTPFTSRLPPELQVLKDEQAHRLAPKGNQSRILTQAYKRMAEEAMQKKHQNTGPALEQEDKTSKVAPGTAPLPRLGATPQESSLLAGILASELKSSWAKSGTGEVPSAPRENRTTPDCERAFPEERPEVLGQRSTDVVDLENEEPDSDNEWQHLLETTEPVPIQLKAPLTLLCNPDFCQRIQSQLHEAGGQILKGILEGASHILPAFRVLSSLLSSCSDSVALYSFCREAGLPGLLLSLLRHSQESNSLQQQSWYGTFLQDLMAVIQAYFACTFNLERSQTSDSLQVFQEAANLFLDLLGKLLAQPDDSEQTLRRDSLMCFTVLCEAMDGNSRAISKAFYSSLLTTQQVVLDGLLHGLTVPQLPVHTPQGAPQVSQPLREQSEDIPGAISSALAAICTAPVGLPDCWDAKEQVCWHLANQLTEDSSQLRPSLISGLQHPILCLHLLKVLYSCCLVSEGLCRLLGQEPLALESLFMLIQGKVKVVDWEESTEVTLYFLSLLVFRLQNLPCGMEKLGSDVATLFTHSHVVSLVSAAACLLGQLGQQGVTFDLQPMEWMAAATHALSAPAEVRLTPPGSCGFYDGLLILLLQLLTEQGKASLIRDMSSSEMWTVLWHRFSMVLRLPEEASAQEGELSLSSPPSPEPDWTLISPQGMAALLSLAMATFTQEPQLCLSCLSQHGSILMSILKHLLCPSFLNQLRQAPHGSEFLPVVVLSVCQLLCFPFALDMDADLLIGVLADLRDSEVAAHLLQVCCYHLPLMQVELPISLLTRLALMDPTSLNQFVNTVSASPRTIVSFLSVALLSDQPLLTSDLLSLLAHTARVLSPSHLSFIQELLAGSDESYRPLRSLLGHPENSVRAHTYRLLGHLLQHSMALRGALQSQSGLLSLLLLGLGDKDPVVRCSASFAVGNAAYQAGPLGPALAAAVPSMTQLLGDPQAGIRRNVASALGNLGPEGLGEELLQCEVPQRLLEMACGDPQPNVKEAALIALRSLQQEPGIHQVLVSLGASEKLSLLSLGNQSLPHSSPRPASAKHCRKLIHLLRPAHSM

SMILES	read-out	technique	tested at	remaining binding [%]
O=C(NCC1CCOCC1)c1n[nH]cc1NC(=O)c1c(F)cccc1F	binding	competition with immobilised ligand	1 µM	98
CC(=O)Nc1c(C(C)=O)c(=O)n(C)c2nc(-c3ccc(Cl)cc3Cl)c(-c3ccc(Cl)cc3)cc12	cell-free assay	competition with immobilised ligand	1 µM	92
CC1CCCN1c1nccc(-c2cnn3ncccc23)n1 (stereo not shown)	binding	–	1 µM	100
Cc1cc(-n2nc(Cc3cc(F)cc(C(F)(F)F)c3)nc2C)ccc1C(N)=O	cell-free assay	competition with immobilised ligand	1 µM	100
Cc1cnc(Nc2ccc(C(=O)N3CCC(N4CCCC4)CC3)cc2)nc1-c1cc2ccccc2s1	binding	competition with immobilised ligand	1 µM	3.6
COc1ccc2c(c1)O[C@H](c1ccc(OC)c(OC)c1)C[C@@H]2NC(=O)C1(c2ccc3c(c2)OC(F)(F)O3)CC1	cell-free assay	competition with immobilised ligand	1 µM	94
C=CC(=O)N1CCC(C(=O)NCC(=O)N2CCN(c3nc(-c4cnc(N)nc4C(F)F)nc(N4CCOCC4)n3)CC2)CC1	binding	competition with immobilised ligand	1 µM	95
c1ccc(N2CCN(Cc3nc4ccccc4[nH]3)CC2)nc1	binding	competition with immobilised ligand	1 µM	84
CN(C)c1nccc(-c2cnn3ncccc23)n1	binding	–	1 µM	100
CCN1CCN(Cc2ccc(C(=O)Nc3ccc(C)c(Oc4ccc5c(c4)CC(=O)N5)c3)cc2C(F)(F)F)CC1	binding	competition with immobilised ligand	1 µM	81
C[C@@H]1CCN(c2nccc(-c3cnn4ncccc34)n2)C1	binding	–	1 µM	87
CNC(=O)[C@@H]1CC[C@@H](n2c(-c3ccc4cnccc4c3)nc3ccc(C(=O)NCc4cccc(C(N)=O)c4)cc32)C1	binding	competition with immobilised ligand	1 µM	93
COc1ncc2cc3ccccc3nc2c1C#N	cell-free assay	competition with immobilised ligand	5 µM	88
Nc1ncc2c(n1)-c1c([nH]c3ccc(C#CC4CC4)cc13)CCCC2	binding	competition with immobilised ligand	1 µM	100
O=C(NCCCN1CCOCC1)c1ccc(Nc2nccc(-c3cc4ccccc4s3)n2)cc1	binding	competition with immobilised ligand	1 µM	27
CNCc1ccccc1-c1csc([C@H](C)Nc2nc(C)nc3cc(OC)c(OC)cc23)c1	cell-free assay	competition with immobilised ligand	1 µM	100
CN(C)c1nccc(-c2cnc3ncccn23)n1	binding	–	1 µM	99
O=C(c1ccc(Nc2ncc(Cl)c(-c3cc4ccccc4s3)n2)cc1)N1CCC(N2CCCC2)CC1	binding	competition with immobilised ligand	1 µM	3.4
CN(c1ccnc(CNc2nc(Nc3ccc4c(c3)CC(=O)N4)ncc2C(F)(F)F)n1)S(C)(=O)=O	cell-free assay	competition with immobilised ligand	1 µM	87
N[C@H]1CCN(c2nccc(-c3cnn4ncccc34)n2)C1	binding	–	1 µM	62
CS(=O)(=O)N1CCCC(NC(=O)[C@H](CCC2CCCCC2)NC(=O)c2ccc(CNc3ncnc4c3nnn4-c3ccccc3)cc2)C1 (stereo partly shown)	cell-free assay	competition with immobilised ligand	0.1 µM	97
COc1ccnn2ncc(-c3ccnc(N(C)C)n3)c12	binding	–	1 µM	81
